# Test results: ChEMBL document CHEMBL4325893, “Synthesis and antibacterial profiles of targeted triclosan derivatives” (2019)
# Columns and labels:
# Staphylococcus aureus [1] = assay: Antibacterial activity against Staphylococcus aureus ATCC 6538 after 18 hrs; assay type: functional; details: ATCC 6538, 18 h
# Procedure, shortened: (§1)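 Broth microdilution in Nutrient Broth No. 2; stocks in ethanol diluted to 0.01–128 µg/ml (triclosan) or 0.25–256 µg/ml (glycosides). Overnight 37 °C NB2 cultures diluted 1 in 10^4 in saline and added to the dilutions. Incubation at 37 °C with agitation, OD read every 15 min; MIC is the lowest concentration preventing any OD rise after 18 h.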
# Staphylococcus aureus [2] = assay: Antibacterial activity against Staphylococcus aureus ATCC 6538P after 18 hrs; assay type: functional; procedure, shortened: as §1
# Staphylococcus aureus [3] = assay: Antibacterial activity against Staphylococcus aureus ATCC 9144 after 18 hrs; assay type: functional; details: ATCC 9144, 18 h; procedure, shortened: as §1
# Staphylococcus aureus [4] = assay: Antibacterial activity against Staphylococcus aureus ATCC 25923 after 18 hrs; assay type: functional; details: ATCC 25923, 18 h; procedure, shortened: as §1
# Staphylococcus aureus [5] = assay: Antibacterial activity against Staphylococcus aureus ATCC 29213 after 18 hrs; assay type: functional; details: ATCC 29213, 18 h; procedure, shortened: as §1
# Staphylococcus aureus [6] = assay: Antibacterial activity against Staphylococcus aureus NCTC 13758 after 18 hrs; assay type: functional; details: NCTC 13758, 18 h; procedure, shortened: as §1
# Staphylococcus aureus [7] = assay: Antibacterial activity against Staphylococcus aureus OCC 104 after 18 hrs; assay type: functional; details: OCC 104, 18 h; procedure, shortened: as §1
# Staphylococcus aureus [8] = assay: Antibacterial activity against Staphylococcus aureus OCC 106 after 18 hrs; assay type: functional; details: OCC 106, 18 h; procedure, shortened: as §1
# [9] = tested on: Staphylococcus epidermidis; assay: Antibacterial activity against Staphylococcus epidermidis 155 after 18 hrs; assay type: functional; details: Staphylococcus epidermidis, 155, 18 h; procedure, shortened: as §1
# [10] = tested on: Staphylococcus epidermidis; assay: Antibacterial activity against Staphylococcus epidermidis ATCC 12228 after 18 hrs; assay type: functional; details: ATCC 12228, 18 h; procedure, shortened: as §1
# [11] = tested on: Staphylococcus epidermidis; assay: Antibacterial activity against Staphylococcus epidermidis ATCC 14990 after 18 hrs; assay type: functional; details: ATCC 14990, 18 h; procedure, shortened: as §1
# [12] = tested on: Staphylococcus haemolyticus; assay: Antibacterial activity against Staphylococcus haemolyticus OCC 2223 after 18 hrs; assay type: functional; details: OCC 2223, 18 h
# Procedure, shortened: (§2)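 Broth microdilution in Nutrient Broth No. 2. Ethanol stocks were diluted in broth to 0.01–128 µg/ml for triclosan and 0.25–256 µg/ml for glycosides. Overnight 37°C NB2 cultures were diluted 1 in 10^4 in saline and added to the wells. Plates were incubated at 37°C with OD read every 15 min after agitation. MIC was the lowest concentration giving no OD increase at 18 h.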
# [13] = tested on: Staphylococcus saprophyticus; assay: Antibacterial activity against Staphylococcus saprophyticus ATCC 15305 after 18 hrs; assay type: functional; details: ATCC 15305, 18 h; procedure, shortened: as §2
# Streptococcus agalactiae = assay: Antibacterial activity against Streptococcus agalactiae OCC 182 after 18 hrs; assay type: functional; details: OCC 182, 18 h; procedure, shortened: as §2
# Streptococcus pneumoniae [14] = assay: Antibacterial activity against Streptococcus pneumoniae 6305 after 18 hrs; assay type: functional; details: Streptococcus pneumoniae, 6305, 18 h; procedure, shortened: as §2
# Streptococcus pneumoniae [15] = assay: Antibacterial activity against Streptococcus pneumoniae ATCC 49619 after 18 hrs; assay type: functional; details: ATCC 49619, 18 h; procedure, shortened: as §2
# Streptococcus pyogenes = assay: Antibacterial activity against Streptococcus pyogenes ATCC 19615 after 18 hrs; assay type: functional; details: ATCC 19615, 18 h; procedure, shortened: as §2
# Streptococcus viridans = assay: Antibacterial activity against Streptococcus viridans OCC 234 after 18 hrs; assay type: functional; details: OCC 234, 18 h; procedure, shortened: as §2
# [16] = tested on: Salmonella enterica subsp. enterica serovar Abony; assay: Antibacterial activity against Salmonella enterica subspecies enterica serotype Abony NCTC 6017 after 18 hrs; assay type: functional; details: NCTC 6017, 18 h; procedure, shortened: as §1
# [17] = Antibacterial activity against Salmonella enterica subspecies enterica serotype Arizonae OCC 706 after 18 hrs; assay type: functional, Salmonella enterica subsp. enterica serovar Arizonae; details: OCC 706, 18 h; procedure, shortened: as §1
# [18] = Antibacterial activity against Salmonella enterica subspecies enterica serotype Dublin OCC 627 after 18 hrs; assay type: functional, Salmonella enterica subsp. enterica serovar Dublin; details: OCC 627, 18 h; procedure, shortened: as §1
# Salmonella enteritidis = assay: Antibacterial activity against Salmonella enterica subspecies enterica serotype Enteritidis 13076 after 18 hrs; assay type: functional, Salmonella enterica subsp. enterica serovar Enteritidis; details: Salmonella enterica, 13076, 18 h; procedure, shortened: as §1
# [19] = Antibacterial activity against Salmonella enterica subspecies enterica serotype Indiana OCC 597 after 18 hrs; assay type: functional, Salmonella enterica subsp. enterica serovar Indiana; details: OCC 597, 18 h; procedure, shortened: as §1
# [20] = Antibacterial activity against Salmonella enterica subspecies enterica serotype Infantis OCC 2133 after 18 hrs; assay type: functional, Salmonella enterica subsp. enterica serovar Infantis; details: OCC 2133, 18 h; procedure, shortened: as §1
# [21] = Antibacterial activity against Salmonella enterica subspecies enterica serotype Nottingham NCTC 7832 after 18 hrs; assay type: functional, Salmonella enterica subsp. enterica serovar Nottingham; details: NCTC 7832, 18 h; procedure, shortened: as §1
# [22] = Antibacterial activity against Salmonella enterica subspecies enterica serotype Poona NCTC 4840 after 18 hrs; assay type: functional, Salmonella enterica subsp. enterica serovar Poona; details: NCTC 4840, 18 h; procedure, shortened: as §1
# [23] = Antibacterial activity against Salmonella enterica subspecies enterica serotype Pullorum OCC 273 after 18 hrs; assay type: functional, Salmonella enterica subsp. enterica serovar Pullorum; details: OCC 273, 18 h; procedure, shortened: as §1
# Salmonella typhimurium = assay: Antibacterial activity against Salmonella enterica subspecies enterica serotype typhimurium ATCC 14028 after 18 hrs; assay type: functional, Salmonella enterica subsp. enterica serovar Typhimurium; details: ATCC 14028, 18 h; procedure, shortened: as §1
# [24] = Antibacterial activity against Salmonella enterica subspecies enterica serotype Virchow NCTC 5742 after 18 hrs; assay type: functional, Salmonella enterica subsp. enterica serovar Virchow; details: NCTC 5742, 18 h; procedure, shortened: as §1
smiles,measurement,setting,value
O[C@@H]1[C@@H](Oc2cc(Cl)ccc2Oc2ccc(Cl)cc2Cl)OC[C@@H](O)[C@H]1O,MIC,Staphylococcus aureus [1],0.5 µg/mL
same,MIC,Staphylococcus aureus [2],0.5 µg/mL
same,MIC,Staphylococcus aureus [3],0.5 µg/mL
same,MIC,Staphylococcus aureus [4],0.5 µg/mL
same,MIC,Staphylococcus aureus [5],0.5 µg/mL
same,MIC,Staphylococcus aureus [6],0.5 µg/mL
same,MIC,Staphylococcus aureus [7],0.5 µg/mL
same,MIC,Staphylococcus aureus [8],0.5 µg/mL
same,MIC,[9],0.5 µg/mL
same,MIC,[10],0.5 µg/mL
same,MIC,[11],0.5 µg/mL
same,MIC,[12],0.5 µg/mL
same,MIC,[13],8 µg/mL
same,MIC,Streptococcus agalactiae,128 µg/mL
same,MIC,Streptococcus pneumoniae [14],64 µg/mL
same,MIC,Streptococcus pneumoniae [15],64 µg/mL
same,MIC,Streptococcus pyogenes,16 µg/mL
same,MIC,Streptococcus viridans,128 µg/mL
same,MIC,[16],2 to 8 µg/mL
same,MIC,[17],2 to 8 µg/mL
same,MIC,[18],2 to 8 µg/mL
same,MIC,Salmonella enteritidis,2 to 8 µg/mL
same,MIC,[19],2 to 8 µg/mL
same,MIC,[20],2 to 8 µg/mL
same,MIC,[21],2 to 8 µg/mL
same,MIC,[22],2 to 8 µg/mL
same,MIC,[23],2 to 8 µg/mL
same,MIC,Salmonella typhimurium,2 to 8 µg/mL
same,MIC,[24],2 to 8 µg/mL
